Experimental data taken from article PMC2614345 (Toxicology and applied pharmacology, 2008).
Where two headings read alike, the source gives them in different places.

Legend:
rats = conditions: ref Dugas et al., 2001, cited from earlier work
[1] = 25 mg/kg DAPM, ref Dugas et al., 2001, cited from earlier work
[2] = Biliary excretion of DAPM metabolites; format: in vivo, Sprague Dawley rats; conditions: for biliary excretion, male compared to female rats: AUC analysis, 25 and 50 mg/kg DAPM; for AUC for DAPM metabolite elimination in the bile, Females: female rats; for AUC for DAPM metabolite elimination in the bile, Females / AUC for DAPM metabolite elimination in the bile, Males: bile collected 6 h, mean ± SEM, n=4–6; for AUC for DAPM metabolite elimination in the bile, Males: male rats
In short: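 Sprague Dawley rats of both sexes (12–15 wk) under pentobarbital, with biliary, duodenal and peritoneal cannulas and duodenal taurocholate infusion; 1 h basal bile. Gavage of [14C]-test compound, 25 or 50 mg/kg in 35% ethanol, 2 mL/kg. Bile taken for 6 h in 15-min fractions, deproteinized, then C18 HPLC with UV 254 nm and radioisotope detection. Per-rat nmol-versus-time AUC; group mean ± SEM, n=4–6; two-way ANOVA.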

Structure (SMILES) | threshold dose for observing injury (rats; female rats) [mg/kg] | threshold dose for observing injury (rats; male rats) [mg/kg] | maximum rate of biliary excretion of metabolite ([1]; female rats, maximum at 45 min) | maximum rate of biliary excretion of metabolite ([1]; male rats, maximum at 15 min) | biliary excretion, male compared to female rats [2] | AUC for DAPM metabolite elimination in the bile, Females ([2]; DAPM 25 mg/kg by gavage) [nmol·h] | AUC for DAPM metabolite elimination in the bile, Females ([2]; DAPM 50 mg/kg by gavage) [nmol·h] | AUC for DAPM metabolite elimination in the bile, Males ([2]; DAPM 25 mg/kg by gavage) [nmol·h] | AUC for DAPM metabolite elimination in the bile, Males ([2]; DAPM 50 mg/kg by gavage) [nmol·h]
Nc1ccc(Cc2ccc(N)cc2)cc1 [DAPM, 4,4’-Methylenedianiline] | 25 | 50 | ~ 9 µg/min*kg | ~ 18 µg/min*kg | biliary excretion in males was likewise greater than that in female rats | 29 ± 14 | 67 ± 31 | 155 ± 22 | 176 ± 74
CC(=O)Nc1ccc(Cc2ccc(N)cc2)cc1 [Metabolite M5, N-acetyl-DAPM] |  |  |  |  | greater in male compared to female rats | 39 ± 13 | 132 ± 70 | 175 ± 11 | 259 ± 86
